Published values gathered from unrelated publications.
Target: Acetylcholinesterase (ACHE, Homo sapiens, UniProt P22303)
Read-out: enzyme activity
Action: inhibitor

| SMILES | method | IC50 |
| --- | --- | --- |
| CC(C)c1cc2c(c(O)c1O)[C@@]13CCCC(C)(C)[C@@H]1C[C@@H]2OC3=O |  | 0.00081 µM |
| COc1cc(-c2nc3ccccc3s2)cc2c1OCC(=O)N2CC(=O)NCC(=O)O | Ellman | > 299 µM |
| O=c1cc(CSc2ccc(N=Cc3cccc(O)c3)cc2)occ1O | Ellman | 3.64 µM |
| Cc1ccc(NC(=O)CSc2nnc(COc3ccc4ccccc4c3)n2-c2ccccc2)cc1C | Ellman | 0.778 µM |
| O=c1cc(CSc2ccc(N=Cc3cccc(Br)c3)cc2)occ1O | Ellman | 5.58 µM |
| COc1cc(-c2nc3ccccc3s2)cc2c1OCC(=O)N2CC(=O)N[C@@H](C)C(=O)O | Ellman | > 290 µM |
| CCOc1ccc(NC(=O)CSc2nnc(COc3ccc4ccccc4c3)n2-c2ccccc2)cc1 | Ellman | 0.815 µM |
| COc1cc(-c2nc3ccccc3s2)cc(NC(C)=O)c1OCC(=O)N[C@@H](C)C(=O)O | Ellman | > 289 µM |
| O=c1cc(CSc2ccc(N=Cc3ccccc3F)cc2)occ1O | Ellman | 4.1 µM |
| CC(C)c1cc2c(c(O)c1O)[C@@]13CCCC(C)(C)[C@@H]1[C@@H](O)[C@@H]2OC3=O |  | 0.00098 µM |
| O=c1cc(CSc2ccc(N=Cc3cccc(F)c3)cc2)occ1O | Ellman | 26.3 µM |
| Cc1cccc(C)c1NC(=O)CSc1nnc(COc2ccc3ccccc3c2)n1-c1ccccc1 | Ellman | 1.01 µM |
| CC[C@@H](C)[C@H](NC(=O)CN1C(=O)COc2c(OC)cc(-c3nc4ccccc4s3)cc21)C(=O)O | Ellman | > 265 µM |
| Cc1cc(C)cc(NC(=O)CSc2nnc(COc3ccc4ccccc4c3)n2-c2ccccc2)c1 | Ellman | 1.12 µM |
| COc1cc(-c2nc3ccccc3s2)cc2c1OCC(=O)N2CC(=O)N[C@@H](CC(C)C)C(=O)O | Ellman | > 265 µM |
